Laboratory results as given in ChEMBL document CHEMBL1142853 (Bioorg Med Chem Lett, 2005).

What was measured:
[1] = target: T1, 5-hydroxytryptamine receptor 2C (Homo sapiens, UniProt P28335); assay: Inhibition constant against human 5-hydroxytryptamine 2C receptor [INI isoforms] using [3H]mesulergine as radioligand with the compound (10 uM) dissolved in DMSO
T1 sequence (P28335 whole entry): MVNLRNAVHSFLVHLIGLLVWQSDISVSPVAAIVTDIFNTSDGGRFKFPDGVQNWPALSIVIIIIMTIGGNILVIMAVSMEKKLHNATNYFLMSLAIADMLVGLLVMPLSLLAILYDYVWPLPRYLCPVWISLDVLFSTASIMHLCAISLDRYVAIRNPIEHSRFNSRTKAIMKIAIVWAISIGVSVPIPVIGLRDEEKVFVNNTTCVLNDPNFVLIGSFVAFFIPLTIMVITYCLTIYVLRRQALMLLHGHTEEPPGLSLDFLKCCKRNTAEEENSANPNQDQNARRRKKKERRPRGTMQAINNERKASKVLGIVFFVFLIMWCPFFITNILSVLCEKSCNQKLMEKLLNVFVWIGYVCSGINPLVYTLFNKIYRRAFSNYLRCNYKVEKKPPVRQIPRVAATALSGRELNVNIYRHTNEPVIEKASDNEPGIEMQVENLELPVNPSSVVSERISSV
Outline: (§1)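 Competition binding with [3H]ketanserin (5-HT2A), [3H]mesulergine (5-HT2C) or [3H]LSD (5-HT2B) on receptor preparations. Compounds in 10% DMSO were first screened at a single concentration as duplicate determinations, each run in duplicate. Compounds giving >50% inhibition of specific binding were then tested in duplicate from 1 to 100,000 nM. Ki is the mean ± SD of computer-derived estimates, N = 4.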

[2] = target: T2, 5-hydroxytryptamine receptor 2B (Homo sapiens, UniProt P41595); assay: Inhibition constant against human 5-hydroxytryptamine 2B receptor using [3H]LSD as radioligand with the compound (10 uM) dissolved in DMSO; outline: as §1
T2 sequence (P41595 whole entry): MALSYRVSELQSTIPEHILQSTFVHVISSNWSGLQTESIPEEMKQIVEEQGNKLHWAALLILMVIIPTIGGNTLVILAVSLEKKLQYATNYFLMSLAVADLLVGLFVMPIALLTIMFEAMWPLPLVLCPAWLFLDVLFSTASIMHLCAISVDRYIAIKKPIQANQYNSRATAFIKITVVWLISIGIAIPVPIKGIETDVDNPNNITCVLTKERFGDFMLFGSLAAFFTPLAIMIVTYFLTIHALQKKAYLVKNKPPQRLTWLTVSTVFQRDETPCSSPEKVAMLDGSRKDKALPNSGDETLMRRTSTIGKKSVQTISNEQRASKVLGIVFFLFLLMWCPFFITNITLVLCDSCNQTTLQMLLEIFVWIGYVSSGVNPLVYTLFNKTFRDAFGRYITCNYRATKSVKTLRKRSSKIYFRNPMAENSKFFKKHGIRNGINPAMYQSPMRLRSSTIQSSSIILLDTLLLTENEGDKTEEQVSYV

[3] = target: 5-hydroxytryptamine receptor 2A (Rattus norvegicus, UniProt P14842); assay: Inhibition constant against rat 5-hydroxytryptamine 2A receptor using [3H]ketanserin as radioligand with the compound (10 uM) dissolved in DMSO; outline: as §1
5-hydroxytryptamine receptor 2A (Rattus norvegicus, UniProt P14842), sequence (P14842 whole entry): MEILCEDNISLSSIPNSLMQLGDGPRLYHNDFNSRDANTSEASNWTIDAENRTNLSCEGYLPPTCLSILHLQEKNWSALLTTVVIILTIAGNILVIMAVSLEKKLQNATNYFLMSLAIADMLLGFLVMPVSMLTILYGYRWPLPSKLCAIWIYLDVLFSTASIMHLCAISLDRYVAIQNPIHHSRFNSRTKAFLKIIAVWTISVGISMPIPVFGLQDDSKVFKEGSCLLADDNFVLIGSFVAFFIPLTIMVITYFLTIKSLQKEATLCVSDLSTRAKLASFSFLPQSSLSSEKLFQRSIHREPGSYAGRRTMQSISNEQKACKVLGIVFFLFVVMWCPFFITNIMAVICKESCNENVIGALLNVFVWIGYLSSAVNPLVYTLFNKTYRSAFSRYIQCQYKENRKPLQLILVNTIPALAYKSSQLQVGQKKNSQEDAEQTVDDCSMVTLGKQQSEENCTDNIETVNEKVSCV

[4] = target: T3, 5-hydroxytryptamine receptor 2C (Rattus norvegicus, UniProt P08909); assay: Inhibition constant against rat 5-hydroxytryptamine 2C receptor using [3H]mesulergine as radioligand with the compound (10 uM) dissolved in DMSO; outline: as §1
T3 sequence (P08909 whole entry): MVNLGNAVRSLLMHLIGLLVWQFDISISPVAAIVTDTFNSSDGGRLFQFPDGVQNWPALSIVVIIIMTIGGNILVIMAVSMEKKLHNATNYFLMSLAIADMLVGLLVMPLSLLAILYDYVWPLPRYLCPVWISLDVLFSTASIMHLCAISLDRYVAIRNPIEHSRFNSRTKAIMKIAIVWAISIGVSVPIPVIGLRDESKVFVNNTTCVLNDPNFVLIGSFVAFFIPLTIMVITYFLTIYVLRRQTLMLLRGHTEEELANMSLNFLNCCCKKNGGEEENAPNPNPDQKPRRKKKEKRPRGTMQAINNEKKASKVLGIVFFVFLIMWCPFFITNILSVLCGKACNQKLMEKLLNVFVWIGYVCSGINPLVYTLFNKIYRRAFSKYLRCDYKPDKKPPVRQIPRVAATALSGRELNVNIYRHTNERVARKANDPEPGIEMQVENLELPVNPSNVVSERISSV

[5] = target: T4, 5-hydroxytryptamine receptor 2A (Homo sapiens, UniProt P28223); assay: Inhibition constant against human 5-hydroxytryptamine 2A receptor using [3H]ketanserin as radioligand with the compound (10 uM) dissolved in DMSO; outline: as §1
T4 sequence (P28223 whole entry, canonical isoform): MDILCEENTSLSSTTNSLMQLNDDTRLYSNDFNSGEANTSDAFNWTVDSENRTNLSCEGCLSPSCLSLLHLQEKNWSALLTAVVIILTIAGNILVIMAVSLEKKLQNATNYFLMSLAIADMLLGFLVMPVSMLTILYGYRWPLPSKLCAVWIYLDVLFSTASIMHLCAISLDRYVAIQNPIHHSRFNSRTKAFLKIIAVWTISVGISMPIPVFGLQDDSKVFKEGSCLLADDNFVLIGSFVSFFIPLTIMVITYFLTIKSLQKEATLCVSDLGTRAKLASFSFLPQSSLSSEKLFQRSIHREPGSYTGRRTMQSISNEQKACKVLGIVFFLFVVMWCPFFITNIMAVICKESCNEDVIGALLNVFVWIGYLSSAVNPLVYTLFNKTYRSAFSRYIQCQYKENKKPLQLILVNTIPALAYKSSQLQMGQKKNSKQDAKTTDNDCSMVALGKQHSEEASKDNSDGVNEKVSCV

[6] = target: T1, 5-hydroxytryptamine receptor 2C; assay: Inhibition constant against human 5-hydroxytryptamine 2C receptor [VGI isoforms] using [3H]mesulergine as radioligand with the compound (10 uM) dissolved in DMSO; outline: as §1
[7] = target: T4, 5-hydroxytryptamine receptor 2A; assay: Antagonistic activity against accumulation of [3H]-inositol phosphate in cells stably expressing human 5-hydroxytryptamine 2A receptor determined by phosphoinositide hydrolysis assay; type: functional; settings: filed as antagonist
Outline: (§2)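 Phosphoinositide hydrolysis assay with human receptors, 5-HT2A and 5-HT2C expressed stably and 5-HT2B transiently. Cells were loaded overnight with [3H]inositol (15 Ci/mmol; 1 mCi/mL as supplied) in inositol-free DMEM without serum.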

[8] = target: T5, 5-hydroxytryptamine receptor 2C (Homo sapiens) (UniProt P28335); assay: Antagonistic activity against accumulation of [3H]inositol phosphate in cells stably expressing human 5-hydroxytryptamine 2C receptor determined by phosphoinositide hydrolysis assay; type: functional; settings: filed as antagonist; outline: as §2
T5 sequence (whole entry): T1 sequence (P28335 whole entry)

[9] = target: T2, 5-hydroxytryptamine receptor 2B; assay: Antagonistic activity against accumulation of [3H]inositol phosphate in cells transiently expressing human 5-hydroxytryptamine 2B receptor determined by phosphoinositide hydrolysis assay; type: functional; settings: filed as antagonist; outline: as §2
[10] = target: T4, 5-hydroxytryptamine receptor 2A; assay: Effective concentration required for accumulation of [3H]inositol phosphate in cells stably expressing human 5-hydroxytryptamine 2A receptor determined by phosphoinositide hydrolysis assay; type: functional
Outline: (§3)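 Phosphoinositide hydrolysis measured in cells expressing human 5-HT2A (stable) or 5-HT2B (transient) receptors, loaded overnight with [3H]inositol (15 Ci/mmol; 1 mCi/mL as supplied) in serum-free, inositol-free DMEM. Where SD is given, N ≥ 3.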

[11] = target: T1, 5-hydroxytryptamine receptor 2C; assay: Effective concentration required for accumulation of [3H]inositol phosphate in cells stably expressing human 5-hydroxytryptamine 2C receptor determined by phosphoinositide hydrolysis assay; type: functional
[12] = target: T2, 5-hydroxytryptamine receptor 2B; assay: Effective concentration required for accumulation of [3H]inositol phosphate in cells transiently expressing human 5-hydroxytryptamine 2B receptor determined by phosphoinositide hydrolysis assay; type: functional; outline: as §3

Compound	Ki [1]	Ki [2]	Ki [3]	Ki [4]	Ki [5]	Ki [6]	Activity [7]	Activity [8]	Activity [9]	EC50 [10]	EC50 [11]	EC50 [12]
CN1CCN(CCc2c[nH]c3cccc(O)c23)CC1	103 nM	116 nM	6900 nM	> 10000 nM	9750 nM	–	–	–	–	–	–	–
CN(C)CCc1c[nH]c2cc(O)ccc12	> 10000 nM	6300 nM	> 10000 nM	19000 nM	7600 nM	6800 nM	–	–	–	–	–	–
CN(C)CCn1ccc2c(O)cccc21	2180 nM	–	> 10000 nM	9350 nM	–	4200 nM	–	–	–	–	–	–
CN(C)CCCc1c[nH]c2cccc(O)c12	1110 nM	98 nM	–	–	588 nM	84 nM	–	–	–	–	–	–
CN(C)Cc1c[nH]c2cccc(O)c12	24 nM	1240 nM	834 nM	49 nM	923 nM	12.6 nM	Antagonist	Antagonist	Antagonist	–	–	–
CN(C)CCc1cn(C)c2cccc(O)c12	7 nM	38 nM	590 nM	48 nM	900 nM	33 nM	–	–	–	633 nM	12 nM	–
CN(C)CCc1c[nH]c2cccc(OP(=O)(O)O)c12 [PSILOCYBIN]	–	–	–	–	–	–	–	–	–	3480 nM	506 nM	–
CN(C)CCc1c[nH]c2cccc(F)c12	82 nM	8.39 nM	1010 nM	359 nM	335 nM	84 nM	–	–	–	949 nM	99 nM	1180 nM
CN(C)CCc1cn(C)c2cccc(OP(=O)(O)O)c12	> 10000 nM	5500 nM	> 10000 nM	> 10000 nM	> 10000 nM	540 nM	–	–	–	–	–	–
CC(Cc1c[nH]c2cccc(O)c12)N(C)C (centres undefined)	126 nM	745 nM	–	–	982 nM	–	–	–	–	–	–	–
CCCCn1cc(CCN(C)C)c2c(OP(=O)(O)O)cccc21	73 nM	170 nM	> 10000 nM	5700 nM	3000 nM	210 nM	Antagonist	Antagonist	Antagonist	–	–	–
Oc1cccc2[nH]cc(CCN3CCCC3)c12	275 nM	423 nM	–	–	429 nM	1770 nM	–	–	–	–	–	–
Cc1[nH]c2cccc(O)c2c1CCN(C)C	–	–	1680 nM	1280 nM	122 nM	539 nM	–	–	–	–	–	–
CCCCn1cc(CCN(C)C)c2c(O)cccc21	4.4 nM	5.8 nM	200 nM	15.7 nM	310 nM	14 nM	–	–	–	32 nM	595 nM	–
Oc1cccc2[nH]cc(CCN3CCCc4ccccc43)c12	468 nM	5570 nM	8370 nM	1450 nM	–	–	–	–	–	–	–	–
CN(C)Cc1cn(C)c2cccc(O)c12	87 nM	1240 nM	–	–	498 nM	125 nM	–	–	–	–	–	–
